Assay results gathered from unrelated publications.
Protocols differ between the studies behind these lines.
Organism: Candida albicans
Observed: microbial growth

| Structure (SMILES) | technique | strain | time | notes | MIC |
| --- | --- | --- | --- | --- | --- |
| O=C(Cc1ccc(O)c(O)c1)NCCCCCCCC[P+](c1ccccc1)(c1ccccc1)c1ccccc1.[Br-] | broth dilution | ATCC90028 | 24 h |  | > 32 µg/mL |
| CC1=NN(CNc2ccc(C(=O)O)cc2)C(=O)C1=NNn1c(-c2ccccc2)nc2ccccc2c1=O | broth dilution |  |  |  | 50.5 µM |
| O=C(CCCCCC[P+](c1ccccc1)(c1ccccc1)c1ccccc1)Nc1cc(O)c(O)c(O)c1.[Br-] | broth dilution | ATCC90028 | 24 h |  | > 32 µg/mL |
| C[C@@H]1[C@H](O)[C@@H](C)/C=C/C=C/C=C/C=C/C=C/C=C/C=C/[C@H](O[C@@H]2O[C@H](C)[C@@H](O)[C@H](N)[C@@H]2O)C[C@@H]2O[C@](O)(C[C@@H](O)C[C@@H](O)[C@H](O)CC[C@@H](O)C[C@@H](O)CC(=O)O[C@H]1C)C[C@H](O)[C@H]2C(=O)O |  | ATCC90028 |  |  | 0.63 µg/mL |
| OC(Cn1cncn1)(Cn1cncn1)c1ccc(F)cc1F | broth dilution | ATCC10231 |  |  | 1 µg/mL |
| CC1=NN(CNC(=O)c2ccccn2)C(=O)C1=NNn1c(-c2ccccc2)nc2ccccc2c1=O | broth dilution |  |  |  | 104 µM |
| CC[C@@H]([C@H](C)O)n1ncn(-c2ccc(N3CCN(c4ccc(OC[C@@H]5CO[C@@](Cn6cncn6)(c6ccc(F)cc6F)C5)cc4)CC3)cc2)c1=O |  | ATCC10231 | 72 h |  | < 0.3 µM |
| CCOC(=O)c1nc2ccccc2c(=O)n1Cc1cn(-c2ccc(C)cc2)nn1 | broth dilution | ATCC90028 |  |  | 250 µg/mL |
| O=C(CCc1cc(O)c(O)c(O)c1)NCCCCCCCC[P+](c1ccccc1)(c1ccccc1)c1ccccc1.[Br-] | broth dilution | ATCC90028 | 24 h |  | > 32 µg/mL |
| OC(Cn1cncn1)(Cn1cncn1)c1ccc(F)cc1F |  | SC5314 |  |  | 2 µg/mL |
| O=C(CCCCCCCC[P+](c1ccccc1)(c1ccccc1)c1ccccc1)Nc1ccc(O)c(O)c1.[Br-] | broth dilution | ATCC90028 | 24 h |  | > 32 µg/mL |
| N=C(N)NCc1ccc(NC(=O)C23CCC(C(=O)Nc4ccc(C5=CCN(C(=N)N)CC5)cc4)(CC2)CC3)cc1 | broth dilution |  | 48 h | clinical isolate | 0.2 µg/mL |
| O=C1NN=C(N=Cc2ccccc2O)C1=NNn1c(-c2ccccc2)nc2ccccc2c1=O | broth dilution |  |  |  | 111 µM |
| COc1cc(-c2ccccc2)cc(C(C)C#Cc2c(C)nc(N)nc2N)c1 (racemic) | resazurin |  |  |  | 250 µM |
| CC1=NN(CNc2c(O)c(S(=O)(=O)O)cc3ccccc23)C(=O)C1=NNn1c(-c2ccccc2)nc2ccccc2c1=O | broth dilution |  |  |  | 41.8 µM |
| C=C1C(=O)O[C@@H](CCCCCCCCCCCCC)[C@@H]1C(=O)O |  | SC5314 |  |  | 64 µg/mL |
